Measured values reported in ChEMBL document CHEMBL1123899, “Nucleic acid related compounds. 51. Synthesis and biological properties of sugar-modified analogues of the nucleoside antibiotics tubercidin, toyocamycin, sangivamycin, and formycin” (1987).
In brackets after ≈: the same amount, converted by molar mass.

Columns and labels:
L1210 [1] = assay: Minimum inhibitory concentration required to reduce incorporation of [5-3H]-Urd into TCA-insoluble material from murine leukemia L1210 cells; assay type: functional; settings: Mus musculus
Method in brief: (§1)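 Murine L1210 leukemia cells were exposed to compound and incorporation of [4,5-3H]leucine (protein) or [5-3H]Urd (RNA) into TCA-insoluble material was measured. MIC50 is the concentration reducing incorporation by 50%. Values are averages of at least three separate experiments.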

HeLa = assay: Minimum cytotoxic concentration required to cause a microscopically detectable alteration of normal cell morphology in Hela cells; assay type: functional, Homo sapiens
Method in brief: (§2)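 Cytotoxicity read microscopically as the minimum concentration producing a detectable alteration of normal cell morphology, in PRK, HeLa or Vero cell cultures. Average of two to three separate experiments.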

L1210 [2] = assay: Minimum inhibitory concentration required to reduce incorporation of [methyl-3H]dThd into TCA-insoluble material from murine leukemia L1210 cells; assay type: functional; settings: Mus musculus
Method in brief: (§3)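 Murine L1210 leukemia cells; MIC50 is the concentration reducing cell growth, or incorporation of [methyl-3H]dThd into TCA-insoluble material (DNA synthesis), by 50%. Average of at least three separate experiments.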

L1210 [3] = assay: Inhibition of murine leukemia L1210 cell growth; assay type: functional; settings: Mus musculus; method in brief: as §3
Human alphaherpesvirus 1 = assay: Minimum inhibitory concentration required to reduce Herpes simplex virus type 1 (HSV-1, strain KOS) induced cytopathogenicity by 50%; assay type: functional
Oryctolagus cuniculus = species on record: Oryctolagus cuniculus; assay: Minimum cytotoxic concentration required to cause a microscopically detectable alteration of normal cell morphology in primary rabbit kidney cells; assay type: functional; method in brief: as §2
Vero = assay: Minimum cytotoxic concentration required to cause a microscopically detectable alteration of normal cell morphology in Vero cells; assay type: functional, Chlorocebus sabaeus; method in brief: as §2
[4] = tested on: Mammalian orthoreovirus 1; assay: Minimum inhibitory concentration required to reduce reo virus type 1 induced cytopathogenicity by 50%; assay type: functional
Human respirovirus 3 = assay: Minimum inhibitory concentration required to reduce parainfluenza type 3 induced cytopathogenicity by 50%; assay type: functional
[5] = tested on: Vesicular stomatitis virus; assay: Minimum inhibitory concentration required to reduce vesicular stomatitis virus (VSV) induced cytopathogenicity by 50%; assay type: functional
Coxsackievirus B4 = assay: Minimum inhibitory concentration required to reduce Coxsackie virus type B-4-induced cytopathogenicity by 50%; assay type: functional
Poliovirus 1 = assay: Minimum inhibitory concentration required to reduce Polio virus type 1 induced cytopathogenicity by 50%; assay type: functional; settings: Enterovirus C
Sindbis virus = assay: Minimum inhibitory concentration required to reduce sindbis virus induced cytopathogenicity by 50%; assay type: functional
Human alphaherpesvirus 2 = assay: Minimum inhibitory concentration required to reduce Herpes simplex virus type 2 (HSV-2 strain G) induced cytopathogenicity by 50%; assay type: functional
[6] = tested on: Vesicular stomatitis virus; assay: Minimum inhibitory concentration required to reduce Vesicular stomatitis virus (VSV) induced cytopathogenicity by 50%; assay type: functional
Measles morbillivirus = assay: Minimum inhibitory concentration required to reduce measles virus induced cytopathogenicity by 50%; assay type: functional
L1210 [7] = assay: Minimum inhibitory concentration required to reduce incorporation of [4,5-3H]leucine into TCA-insoluble material from murine leukemia L1210 cells; assay type: functional; settings: Mus musculus; method in brief: as §1

Structure (SMILES) | MIC50 (L1210 [1]) [µg/mL] | MTC (HeLa) [µg/mL] | MIC50 (L1210 [2]) [µg/mL] | MIC50 (L1210 [3]) [µg/mL] | MIC50 (Human alphaherpesvirus 1) [µg/mL] | MTC (Oryctolagus cuniculus) [µg/mL] | MTC (Vero) [µg/mL] | MIC50 [4] [µg/mL] | MIC50 (Human respirovirus 3) [µg/mL] | MIC50 [5] [µg/mL] | MIC50 (Coxsackievirus B4) [µg/mL] | MIC50 (Coxsackievirus B4; Enterovirus B, read-out: MIC50) [µg/mL] | MIC50 (Poliovirus 1) [µg/mL] | MIC50 (Sindbis virus) [µg/mL] | MIC50 (Human alphaherpesvirus 2) [µg/mL] | MIC50 [6] [µg/mL] | MIC50 (Measles morbillivirus) [µg/mL] | MIC50 (L1210 [7]) [µg/mL]
N#Cc1cn(C2OC(CO)CC2O)c2ncnc(N)c12 (centres undefined) | 0.16 (≈ 0.581 µM) | 1 | 93 (≈ 338 µM) | 0.02 (≈ 0.0727 µM) | > 0.4 | 1 | 1 | 0.7 (≈ 2.54 µM) | 0.4 (≈ 1.45 µM) | > 1 | >1 | 0.7 (≈ 2.54 µM) | > 1 | 0.7 (≈ 2.54 µM) | > 0.4 | > 1 | > 1 | 0.113 (≈ 0.411 µM)
Nc1ncnc2c1ccn2C1OC(CO)CC1O (centres undefined) | 3.2 (≈ 12.8 µM) | 40 | 90 (≈ 360 µM) | 0.38 (≈ 1.52 µM) | > 10 | 10 | 100 | 10 (≈ 40 µM) | 20 (≈ 79.9 µM) | > 10 | – | – | 2 (≈ 7.99 µM) | > 100 | > 10 | 20 (≈ 79.9 µM) | > 100 | 2.08 (≈ 8.31 µM)
Nc1ncnc2c(C3OC(CO)CC3O)n[nH]c12 (centres undefined) | > 1000 | >400 | > 1000 | > 1000 | > 400 | >400 | >400 | > 400 | > 400 | > 400 | – | > 400 | > 400 | > 400 | – | > 400 | 100 (≈ 398 µM) | > 1000
NC(=O)c1cn([C@@H]2O[C@H](CO)[C@@H](O)[C@@H]2O)c2ncnc(N)c12 | 5.85 (≈ 18.9 µM) | 10 | 50 (≈ 162 µM) | 0.98 (≈ 3.17 µM) | 4 (≈ 12.9 µM) | 40 | 40 | 6 (≈ 19.4 µM) | 1 (≈ 3.23 µM) | 3 (≈ 9.7 µM) | – | – | > 10 | > 40 | 1 (≈ 3.23 µM) | 1.5 (≈ 4.85 µM) | 10 (≈ 32.3 µM) | 2.2 (≈ 7.11 µM)
Nc1ncnc2c1ccn2[C@@H]1O[C@H](CO)[C@H](O)[C@H]1O | – | 4 | 6.7 (≈ 25.2 µM) | 0.248 (≈ 0.931 µM) | 0.2 (≈ 0.751 µM) | 10 | 40 | > 40 | > 40 | > 10 | – | – | > 4 | > 40 | 0.07 (≈ 0.263 µM) | > 4 | > 40 | –
Nc1ncnc2c1ccn2[C@@H]1O[C@H](CO)[C@@H](O)[C@@H]1O | 237 (≈ 890 µM) | >400 | 32 (≈ 120 µM) | 7 (≈ 26.3 µM) | 125 (≈ 469 µM) | >400 | >400 | > 400 | 300 (≈ 1130 µM) | > 400 | – | > 400 | > 400 | > 400 | 40 (≈ 150 µM) | > 350 | > 400 | 151 (≈ 567 µM)
Nc1ncnc2c([C@H]3C[C@H](O)[C@@H](CO)O3)n[nH]c12 | > 100 | >400 | > 1000 | 867 (≈ 3450 µM) | > 400 | >400 | >400 | > 400 | > 400 | > 400 | – | > 400 | > 400 | > 400 | > 400 | > 400 | > 400 | > 1000
NC(=O)c1cn([C@H]2C[C@H](O)[C@@H](CO)O2)c2ncnc(N)c12 | – | 10 | 16 (≈ 54.6 µM) | 1.21 (≈ 4.13 µM) | 2 (≈ 6.82 µM) | 10 | 10 | > 10 | > 10 | 2 (≈ 6.82 µM) | – | – | > 10 | > 10 | 1 (≈ 3.41 µM) | 1 (≈ 3.41 µM) | > 10 | –
N#Cc1cn([C@H]2C[C@H](O)[C@@H](CO)O2)c2ncnc(N)c12 | 0.34 (≈ 1.24 µM) | 4 | 10 (≈ 36.3 µM) | 0.109 (≈ 0.396 µM) | > 1 | 4 | 1 | > 1 | > 1 | 0.5 (≈ 1.82 µM) | – | – | > 4 | > 1 | 0.3 (≈ 1.09 µM) | 0.08 (≈ 0.291 µM) | 0.5 (≈ 1.82 µM) | 0.265 (≈ 0.963 µM)
N#Cc1cn([C@@H]2O[C@H](CO)[C@@H](O)[C@@H]2O)c2ncnc(N)c12 | 10.3 (≈ 35.4 µM) | 10 | 14 (≈ 48.1 µM) | 2 (≈ 6.87 µM) | 7 (≈ 24 µM) | 10 | 10 | > 10 | > 10 | > 10 | – | > 10 | > 10 | > 10 | 2 (≈ 6.87 µM) | > 10 | > 10 | 4.8 (≈ 16.5 µM)
NC(=O)c1cn(C2OC(CO)CC2O)c2ncnc(N)c12 (centres undefined) | – | 40 | 17 (≈ 58 µM) | 0.46 (≈ 1.57 µM) | > 10 | 10 | 40 | > 40 | 10 (≈ 34.1 µM) | > 10 | – | > 40 | > 40 | > 40 | > 10 | > 40 | > 40 | –
Nc1ncnc2c1ccn2[C@H]1C[C@H](O)[C@@H](CO)O1 [2'-Deoxytubercidin] | 205 (≈ 819 µM) | >400 | 127 (≈ 507 µM) | 23 (≈ 91.9 µM) | 50 (≈ 200 µM) | >400 | >400 | 200 (≈ 799 µM) | 40 (≈ 160 µM) | 125 (≈ 499 µM) | – | – | 150 (≈ 599 µM) | > 400 | 40 (≈ 160 µM) | 150 (≈ 599 µM) | > 200 | 44 (≈ 176 µM)
Nc1ncnc2c([C@@H]3O[C@H](CO)[C@@H](O)[C@H]3O)[nH]nc12 [FORMYCIN] | 25.7 (≈ 96.2 µM) | 1 | 7.5 (≈ 28.1 µM) | 3.7 (≈ 13.8 µM) | 10 (≈ 37.4 µM) | 20 | 10 | > 10 | 2 (≈ 7.48 µM) | 10 (≈ 37.4 µM) | – | – | > 1 | > 10 | 8 (≈ 29.9 µM) | > 1 | > 10 | 5.5 (≈ 20.6 µM)
NC(=O)c1ncn([C@@H]2O[C@H](CO)[C@@H](O)[C@H]2O)n1 [RIBAVIRIN] | – | >400 | – | – | > 400 | >400 | >400 | 75 (≈ 307 µM) | 50 (≈ 205 µM) | 300 (≈ 1230 µM) | 70 (≈ 287 µM) | 40 (≈ 164 µM) | 20 (≈ 81.9 µM) | 65 (≈ 266 µM) | > 400 | 4 (≈ 16.4 µM) | 30 (≈ 123 µM) | –
NC(=O)c1cn([C@@H]2O[C@H](CO)[C@@H](O)[C@H]2O)c2ncnc(N)c12 [SANGIVAMYCIN] | – | 0.4 | > 100 | 0.019 (≈ 0.0614 µM) | 0.07 (≈ 0.226 µM) | 1 | 0.4 | > 0.4 | 0.02 (≈ 0.0647 µM) | 0.02 (≈ 0.0647 µM) | – | – | 0.07 (≈ 0.226 µM) | > 0.4 | 0.07 (≈ 0.226 µM) | 0.04 (≈ 0.129 µM) | – | 0.014 (≈ 0.0453 µM)
N#Cc1cn([C@@H]2O[C@H](CO)[C@@H](O)[C@H]2O)c2ncnc(N)c12 [TOYOCAMYCIN] | 0.071 (≈ 0.244 µM) | 0.4 | 38 (≈ 130 µM) | 0.006 (≈ 0.0206 µM) | > 0.04 | 0.04 | 0.04 | > 0.04 | > 0.04 | > 0.04 | – | – | > 0.4 | > 0.04 | > 0.04 | 0.07 (≈ 0.24 µM) | – | 0.039 (≈ 0.134 µM)
Nc1ncnc2c1ccn2[C@@H]1O[C@H](CO)[C@@H](O)[C@H]1O [TUBERCIDIN] | 0.29 (≈ 1.09 µM) | 0.4 | 5.4 (≈ 20.3 µM) | 0.04 (≈ 0.15 µM) | 0.1 (≈ 0.376 µM) | 0.4 | 0.4 | 0.04 (≈ 0.15 µM) | 0.07 (≈ 0.263 µM) | 0.02 (≈ 0.0751 µM) | 0.07 (≈ 0.263 µM) | 0.07 (≈ 0.263 µM) | 0.02 (≈ 0.0751 µM) | 0.2 (≈ 0.751 µM) | 0.1 (≈ 0.376 µM) | 0.01 (≈ 0.0376 µM) | 0.3 (≈ 1.13 µM) | 0.173 (≈ 0.65 µM)
